Shown are actives, neighbours in structure and some others; about 3.3% of the full set was active somewhere.
Myeloid diff 2: induction of myeloid progenitor differentiation, primary screen, cell-based, flow cytometry, MLPCN library | AID 624256, 2012 | ER-HoxA9 myeloid progenitors, lysozyme-GFP differentiation | calls only at 10 µM | actives 1% (n = 360,000);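 active = normalized GFP-positive differentiation at or above the plate's own cutoff, the solvent-only control mean plus 3 SD; inconclusive = no clear call, values can overlap the other calls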;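 also: cells exposed to compound for four days before flow analysis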
Exocytosis inh: LAMP-1 surface exposure blockers, TALL-104 cells – cell-based, flow cytometry, MLPCN library, primary screen; actives 0.66% (n = 360,000); inhibition, % at 10 µM; TALL-104 LAMP-1 surface exposure; cells stimulated with thapsigargin and PMA;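 active = inhibition above about 55%, limit read from the data; inconclusive = no clear call, values can overlap the other calls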
NRP1-CendR mod: modulators of CendR peptide binding to NRP-1, primary screen, biochemical, fluorescence polarization, uHTS; inhibition, % at 25 µM; Neuropilin-1 (Homo sapiens), O14786; actives 0.85% (n = 360,000); FAM-RPARPAR peptide binding to NRP-1;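 active = inhibition or corrected inhibition above about 18%, plus a signal ratio from 0.5 to 1.5, limit read from the data, passing the limit was not always enough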
Target sequence (O14786 whole entry, looked up): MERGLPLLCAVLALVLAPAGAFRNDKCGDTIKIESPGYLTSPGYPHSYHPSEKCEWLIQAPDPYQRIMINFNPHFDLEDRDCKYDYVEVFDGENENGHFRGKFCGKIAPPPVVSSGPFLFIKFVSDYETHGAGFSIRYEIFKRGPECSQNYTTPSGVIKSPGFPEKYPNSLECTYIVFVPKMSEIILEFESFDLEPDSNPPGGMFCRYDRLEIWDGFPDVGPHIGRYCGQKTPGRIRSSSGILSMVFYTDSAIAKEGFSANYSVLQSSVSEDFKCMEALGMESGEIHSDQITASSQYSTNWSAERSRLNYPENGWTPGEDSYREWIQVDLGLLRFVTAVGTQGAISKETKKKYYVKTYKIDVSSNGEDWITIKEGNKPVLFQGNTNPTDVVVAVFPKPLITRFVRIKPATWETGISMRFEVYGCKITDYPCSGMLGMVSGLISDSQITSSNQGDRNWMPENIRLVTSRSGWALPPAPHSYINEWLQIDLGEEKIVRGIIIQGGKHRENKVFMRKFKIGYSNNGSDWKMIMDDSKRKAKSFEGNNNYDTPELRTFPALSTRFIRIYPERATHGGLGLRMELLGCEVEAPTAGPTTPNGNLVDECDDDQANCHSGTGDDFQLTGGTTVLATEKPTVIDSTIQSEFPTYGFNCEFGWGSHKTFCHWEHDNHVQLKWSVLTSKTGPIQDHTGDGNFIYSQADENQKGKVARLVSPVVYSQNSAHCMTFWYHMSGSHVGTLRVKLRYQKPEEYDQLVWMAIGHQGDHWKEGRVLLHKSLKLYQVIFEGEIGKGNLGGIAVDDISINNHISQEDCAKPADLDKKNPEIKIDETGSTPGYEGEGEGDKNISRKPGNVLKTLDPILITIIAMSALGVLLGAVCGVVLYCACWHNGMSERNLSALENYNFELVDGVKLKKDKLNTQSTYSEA
ABCB6 inh MLPCN: ABCB6 transporter inhibitors, primary screen, K562-ABCB6 cells, flow cytometry, MLPCN library | ATP-binding cassette sub-family B member 6 (Homo sapiens), Q9NP58 | K562-ABCB6 porphyrin accumulation, 1 h; stronger effect = lower value | fluorescence ratio to DMSO, % at 10 µM | actives 0.19% (n = 360,000) | AID 602162, 2011;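 active = fluorescence ratio to DMSO below 75%, the collection mean minus 3 SD; inconclusive = too few cells collected in the well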;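 also: signal is porphyrin accumulated inside mitochondria; lower ratio means ABCB6 inhibition with less porphyrin fluorescence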
ATG4B inhibitor: ATG4B protease inhibitors, primary screen, biochemical, fluorescence, uHTS; ATG4B cleavage of LC3-PLA2, NBD-HPC fluorescence, 1 h; Cysteine protease ATG4B (Homo sapiens), Q9Y4P1; inhibition, % at 8.33 µM; actives 0.51% (n = 340,000); AID 504462, 2011; in the data active = inhibition above about 40%
Arr AP2 block: inhibitors of beta-arrestin/AP2 binding, primary screen, biochemical, GPCR trafficking, flow cytometry; actives 0.31% (n = 340,000); FITC-arrestin peptide / GST-AP2 beads; AP2 beta2 appendage carries R879A mutation; AID 504490, 2011; beta-arrestin 1 C-terminal peptide binding to AP2 beta2-adaptin appendage (human); inhibition, % at 10 µM;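 active = inhibition above a set limit, near 3 SD of compounds lacking own fluorescence, cut at about 54% in these data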
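System: GST-AP2 R879A bound to glutathione beads, E. coli-expressed. Also added: 50 nM FITC-arrestin peptide. Schedule: compound with beads 12 min RT, then probe 1 h RT. Signal: bead flow cytometry, FITC channel. Read-out basis: percent response.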
Each line names hits and unclear results; the compound was inactive in the other large screens.

CC(Oc1ccc(-c2ccccc2)cc1)C(=O)N/N=C/c1cccnc1 (stereo unspecified)	Exocytosis inh 56.3
Cn1cc(C(F)(F)F)nc1-c1ccc(OCC(O)CNCCOc2ccc(O)c(C(N)=O)c2)cc1 (stereo unspecified)	none
CCc1nnc(NC(=O)CSc2nnc(CCc3nc4ccccc4[nH]3)n2C)s1	NRP1-CendR mod 19.0
CCOc1ccccc1N1CCN(C(=O)c2cc(-c3cccnc3)nc3c(Cl)cccc23)CC1	Myeloid diff 2 active
Cc1ccc(OCCC(=O)OCC(=O)NCCc2ccccc2)cc1	NRP1-CendR mod 27
COc1ccc(CC(N)c2csc(Nc3nc(C)cnc3C)n2)cc1 (stereo unspecified)	none (no result: ATG4B inhibitor, Arr AP2 block)
CC(C)C[C@H](NC(=O)c1[nH]cnc1C(=O)N[C@@H](Cc1ccccc1)C(=O)OCc1ccccc1)C(=O)OCc1ccccc1	NRP1-CendR mod 20
CC(=O)n1cc(/C=N/NC(=O)c2ccc(Cl)cc2)c2ccccc21	none
C[C@@H]1CN([C@H](C)CO)C(=O)CCCn2nncc2CO[C@H]1CN(C)Cc1ccccc1C(=O)O	none (no result: ATG4B inhibitor, Arr AP2 block)
Cc1ccccc1NC(=O)COC(=O)c1ccc(S(=O)(=O)N2CCCCCC2)cc1	none
O=C(CN1CCCCCC1)NCC1CCCO1 (stereo unspecified)	none
Cc1ccc(CNC(=O)c2cnc(-c3ccccn3)nc2C(F)(F)F)cc1	none
COc1cc(-c2cc(-c3ccccc3)nc(SCC(=O)Nc3nccs3)c2C#N)cc(OC)c1OC	Myeloid diff 2 active
C/C(=N\NC(=O)Cc1ccc(O)cc1)c1cccnc1	none
C=CCc1cccc2cc(C(=O)NC(C)(C)C)c(=O)oc12	none
O=C(COC(=O)/C=C/c1cccc(C(F)(F)F)c1)Nc1cccc(S(=O)(=O)NC2=NCCC2)c1	none (no result: ATG4B inhibitor, Arr AP2 block)
CC(=O)Nc1ccc(S(=O)(=O)Nc2ccc(C(=O)NCC(=O)O)cc2)cc1	none
Cc1ccc(F)cc1NC(=O)C1CC(=O)N(Cc2ccccc2)C1 (stereo unspecified)	none (no result: ATG4B inhibitor, Arr AP2 block)
CCOc1ccc(S(=O)(=O)Nc2ccc(C(=O)NCC(C)(C)N3CCOCC3)cc2)cc1	NRP1-CendR mod 21
CC1CCN(CCCNC(=O)c2ccc(CS(=O)(=O)Cc3ccccc3F)o2)CC1	none
Cn1c(=O)c2c(nc(CN3CCN(C(=O)c4ccco4)CC3)n2Cc2ccc(F)cc2)n(C)c1=O	NRP1-CendR mod 28
Cc1ccc(/C=C2\SC(=S)N(CCCC(=O)N3CCOCC3)C2=O)cc1	Myeloid diff 2 active
N#Cc1ccc(-c2ccc(Cl)cc2)nc1SCC(=O)c1cccc(Cl)c1	Myeloid diff 2 active
CCOc1ccccc1OCCCCCc1c(C)n[nH]c1C	Myeloid diff 2 active
COc1ccc(S(=O)(=O)N2CCCCC2c2cc(C(=O)NCc3ccccc3)no2)cc1 (stereo unspecified)	none (no result: ATG4B inhibitor, Arr AP2 block)
Cc1ccc(C)c(NC(=S)NCC(c2ccccc2)N(C)C)c1 (stereo unspecified)	none
COc1cc(NC(=O)c2ccc(C)cc2)ccc1NC(=O)c1cc2ccccc2o1	Myeloid diff 2 active
O=[N+]([O-])c1cc(C2Nc3cccc4cccc(c34)N2)ccc1Cl	Myeloid diff 2 active
Cc1nn(-c2ccccc2)c(C)c1NC(=O)COc1cc(F)ccc1[N+](=O)[O-]	none
CCc1ccc(NC(=O)CSc2nc(N)c(NC(=O)c3ccc(F)c(F)c3)c(=O)[nH]2)cc1	none
O=[N+]([O-])c1cc(-c2csc(NCCc3nc4cc(C(F)(F)F)ccc4n3CCCO)n2)ccc1Cl	NRP1-CendR mod 28.4
CCOC(=O)c1cc2c(ccn2C)n1CC(=O)N(Cc1ccccc1)c1ccccc1	Myeloid diff 2 active
NCCNc1ccc(C(=O)N2c3ccccc3Sc3ccccc32)cc1[N+](=O)[O-]	Exocytosis inh 66.1
CCCCCSc1nc(C)c(CC(=O)O)c(=O)[nH]1	NRP1-CendR mod 20
CCOc1ccc2nc(NCCNC(=O)CC)c(C#N)cc2c1	Myeloid diff 2 active
c1ccc(NC2=Nc3ccccc3CS2)cc1	Myeloid diff 2 active
Cc1cc2oc(=O)cc(CN(C)Cc3cccc(F)c3)c2cc1C	none
C=CCn1c(SCc2nc3ccccc3c(=O)[nH]2)nc2ccccc2c1=O	none
O=C(Nc1cc(S(=O)(=O)Nc2ccccc2Cl)ccc1O)c1sc2cc(Cl)ccc2c1Cl	Myeloid diff 2 active
CC(C)=CCC/C(C)=C/CNC(=O)C[C@H]1C[C@H](C(=O)N(C(C)C)C(C)C)[C@@]2(C)c3[nH]c4ccc(Cl)cc4c3CCN2C1=O	NRP1-CendR mod 27
Cc1ccc2oc(C(=O)N3CCCCCC3)c(C)c2c1	NRP1-CendR mod 26
NC(=O)NC(=O)COC(=O)/C=C/c1cccs1	none
CCN(CC)C(=O)C1CCCN(C(=O)Nc2ccc3nsnc3c2)C1 (stereo unspecified)	NRP1-CendR mod 34
C/C=C(/C)C(=O)OC1c2c(ccc3ccc(=O)oc23)OC(C)(C)C1OC(C)=O (stereo unspecified)	none
COc1ccc(C(=O)c2cnc(/N=C/N(C)C)s2)cc1	NRP1-CendR mod 31.5
CC1CCc2nc(N)c(C#N)c(-c3ccncc3)c2C1 (stereo unspecified)	Myeloid diff 2 active
Cc1cc(-c2ccco2)c(C#N)c2nc3ccccc3n12	Myeloid diff 2 active
COc1ccccc1NC(=O)N(Cc1ccco1)Cc1cc2cccc(C)c2[nH]c1=O	NRP1-CendR mod 26.1
CCN(CC(=O)Nc1c(C(=O)OC)[nH]c2ccc(Cl)cc12)c1ccc2c(c1)OCO2	Myeloid diff 2 active
CCCCC1=NN2C(=N)CC(=O)N=C2S1	none
CCOC(=O)/C(C#N)=C/c1cc(C)n(-c2ccc(C)cc2)c1C	Exocytosis inh 86
Cc1nc(COC(=O)c2cc(O)c3ccccc3c2O)cs1	Exocytosis inh 64
CC(C)n1cnc2c(Nc3cccc(Cl)c3)nc(NCCCO)nc21	Myeloid diff 2 active
Cc1ccc(NC(=O)c2nnn(CC(=O)Nc3ccccc3)c2N)cc1C	Myeloid diff 2 active
Cc1ccc(S(=O)(=O)/N=S(/C)c2ccccc2)cc1 (stereo unspecified)	NRP1-CendR mod 31.6
CC(C)C(NC(=O)c1ccccc1)C(=O)OCC(=O)N1CCCCC1 (stereo unspecified)	none
Cc1ccc(S(=O)(=O)N(C)C)cc1NC(=O)CN1C(=O)NC2(CCCCCC2)C1=O	none
O=C(CCS(=O)(=O)c1ccc(Br)s1)N1CCc2ccccc21	NRP1-CendR mod 34
CCCN1CCN(C(=S)Nc2ccc([N+](=O)[O-])cc2)CC1	Myeloid diff 2 active

Bioassay records deposited in PubChem by several laboratories.
